FN deposit inh: fibronectin deposition inhibition; AH1F fibroblasts, Alexa488-fibronectin deposition fluorescence, overnight; inhibition, % at 12.6 µM; 0.086% of 350,000 active; AID 743247;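 active = mean inhibition across replicates of 30% or more, regardless of how many single replicates reach that level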;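 note: positive control wells lacked labelled fibronectin entirely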
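Material: AH1F fibroblast monolayer depositing Alexa488-labelled fibronectin into matrix | Input: 10000 AH1F cells/well | Medium: DMEM plus 2% serum, read in PBS | Reagent: Alexa488-fibronectin, 24 nM final in well | Compound dosing: One dose per compound, pinned | Schedule: 1 h adhesion, overnight exposure | Measured by: Fluorescence at 485 nm excitation, 525 nm emission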
Env fusion inh: inhibitors of HIV Env-mediated cell fusion | HeLa-JRFL Env/CEM21 cell fusion, luciferase | inhibition, % at 12.3 µM | 1.1% of 360,000 active;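 active = mean replicate inhibition score of at least 50 and every replicate individually at or above 50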;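 note: 0% = plate neutral controls and 100% = maraviroc near 300 nM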
ERp5 inh: ERp5 (human) disulfide isomerase inhibition; AID 651711; ERp5 insulin aggregation, absorbance 650 nm, 90 min; inhibition, % at 9.99 µM; 0.05% of 350,000 active;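 active = mean replicate inhibition above about 25%, with every replicate also reaching it, limit read from the data, passing the limit was not always enough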
Target sequence (Q15084 whole entry, looked up): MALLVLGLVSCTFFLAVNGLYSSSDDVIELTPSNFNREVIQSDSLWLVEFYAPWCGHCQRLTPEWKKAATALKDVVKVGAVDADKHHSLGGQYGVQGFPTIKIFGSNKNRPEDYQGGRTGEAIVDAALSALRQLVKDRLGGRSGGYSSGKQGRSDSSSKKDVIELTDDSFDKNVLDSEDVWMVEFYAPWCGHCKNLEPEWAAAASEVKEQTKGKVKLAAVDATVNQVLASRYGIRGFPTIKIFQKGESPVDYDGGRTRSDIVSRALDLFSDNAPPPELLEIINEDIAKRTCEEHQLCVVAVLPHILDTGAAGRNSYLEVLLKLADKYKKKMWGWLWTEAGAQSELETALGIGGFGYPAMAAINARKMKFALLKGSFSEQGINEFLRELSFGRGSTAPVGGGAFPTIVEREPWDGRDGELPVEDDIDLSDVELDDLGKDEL
GSIS activator: primary screen for activators of insulin secretion dependent on glucose, INS-1E cells, GLuc reporter luminescence. INS-1E GLuc reporter insulin secretion, 2-3 h. 0.61% of 370,000 active. activation, % at 16.6 µM;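 active = lowest replicate activation of at least 40%, so every replicate reaches that level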;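 note: 0% = median of neutral control wells and 100% = median of IBMX positive control wells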
PDI turbidity: inhibitors of human protein disulfide isomerase; AID 588391; inhibition, % at 10 µM; PDI insulin aggregation turbidity, A650, 90 min; 0.052% of 350,000 active;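 active = mean inhibition across replicates of 30% or more, whatever share of single replicates reach that level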
* = called active by the depositor; [ ] = remark or other dose. The list is not random: actives were taken first. Their share in the collection is about 1.4%.

How did CCOc1ncccc1C(=O)Nc1ccc(Cl)cc1 do in these assays?
FN deposit inh: 6; Env fusion inh: -280; PDI turbidity: -7

Results for O=c1c2ccccc2nc(-c2ccco2)n1/N=C/c1ccccc1O ?
GSIS activator: 69*; PDI turbidity: -2

What do the screens show for `O=C(O)c1ccc(-c2nc(-c3ccccc3)c(-c3cccs3)[nH]2)cc1`?
FN deposit inh: -1; Env fusion inh: -26; ERp5 inh: 1; GSIS activator: 53*; PDI turbidity: 2

How did CN1c2ccc(-c3ccccc3F)cc2[C@@H]2[C@@H](CCN2C(=O)NC2CCCC2)[C@@H]1CO do in these assays?
FN deposit inh: -9; GSIS activator: -2

What do the screens show for `CCN1CCN(CCCNC(=O)c2ccc3c(c2)N(Cc2ccccc2)CCS3)CC1`?
FN deposit inh: 13; Env fusion inh: 16; ERp5 inh: 6; GSIS activator: 43*; PDI turbidity: 8

How did C[C@H](CO)N1C[C@H](C)[C@@H](CN(C)C(=O)NC2CCCC2)Oc2cc(C#Cc3ccc(F)cc3)ccc2S1(=O)=O do in these assays?
FN deposit inh: 4; Env fusion inh: 13[16.7 µM]; ERp5 inh: 2; GSIS activator: -17

How did CC(C)(C)NS(=O)(=O)c1cc2c3c(c1)CCN3C(=O)CC2 do in these assays?
FN deposit inh: 1; Env fusion inh: 3; ERp5 inh: 10; GSIS activator: 7; PDI turbidity: 1

Results for COc1cccc(S(=O)(=O)N(C)C[C@H]2Oc3cc(C4=CCCC4)ccc3S(=O)(=O)N([C@H](C)CO)C[C@@H]2C)c1 ?
FN deposit inh: 2; Env fusion inh: 63*[16.7 µM]; ERp5 inh: 1; GSIS activator: 14

How did CCOc1ncccc1C(=O)Nc1ccc(F)cc1 do in these assays?
Env fusion inh: 5; ERp5 inh: -10; GSIS activator: -18; PDI turbidity: 6

How did C[C@H](CO)N1C[C@H](C)[C@@H](CN(C)Cc2ccc(C(F)(F)F)cc2)Oc2ccc(NC(=O)Nc3ccc(C(F)(F)F)cc3)cc2CC1=O do in these assays?
Env fusion inh: 58*[16.7 µM]; ERp5 inh: 1; GSIS activator: 3

How did Cc1ccccc1S(=O)(=O)N1C[C@H]2[C@H]3C(=O)N(C4CCCCC4)C(=O)[C@H]3CC(=O)[C@H]2[C@@H]1c1ccc(Cl)cc1 do in these assays?
Env fusion inh: 132*; ERp5 inh: 4; GSIS activator: -9

What do the screens show for `COc1ccc(Oc2nc3c(c(=O)n(C)c(=O)n3C)n2C)cc1`?
FN deposit inh: -2; Env fusion inh: inconclusive; ERp5 inh: 4; GSIS activator: 18; PDI turbidity: -1

How did CC1(Cc2ccccc2C#N)C(=O)Nc2cc(-c3ccccc3Cl)ccc21 (stereo not given) do in these assays?
FN deposit inh: 10; Env fusion inh: 57*; ERp5 inh: 4; GSIS activator: -49; PDI turbidity: 1

How did C[C@H](NC(=O)C[C@H]1C=C[C@H](NC(=O)c2cccnc2)[C@H](CO)O1)c1ccccc1 do in these assays?
FN deposit inh: -6; Env fusion inh: -6[16.7 µM]; ERp5 inh: 0; GSIS activator: -6

How did CC(=O)N1CC2(C1)[C@H](c1ccccc1)[C@H](CO)N2Cc1cc(F)ccc1F do in these assays?
ERp5 inh: 1; GSIS activator: 4

Results for CCc1ccc(OCCNC(=O)c2ccccc2SCc2ccc(F)cc2)cc1 ?
FN deposit inh: 19; Env fusion inh: 58*; PDI turbidity: 5

What do the screens show for `COc1ccc(C(O)c2nc(-c3ccc(OC)c(OC)c3)cs2)cc1` (stereo not given)?
FN deposit inh: 8; Env fusion inh: -6; ERp5 inh: -1; GSIS activator: 66*; PDI turbidity: 1

Results for O=C(C[C@H]1CC[C@@H]2[C@H](COC[C@H](O)CN2C(=O)c2ccc3c(c2)OCO3)O1)NC1Cc2ccccc2C1 ?
FN deposit inh: -1; ERp5 inh: -1; GSIS activator: 6

How did Cc1ccccc1Cn1ccc(NC(=O)c2cc3nc(-c4ccco4)cc(C(F)(F)F)n3n2)n1 do in these assays?
GSIS activator: 66*; PDI turbidity: 9

How did C[C@H]1CN([C@@H](C)CO)C(=O)c2ccccc2-c2ccccc2CO[C@H]1CN(C)Cc1cccc(F)c1 do in these assays?
FN deposit inh: -2; Env fusion inh: 62*[16.7 µM]; ERp5 inh: -13; GSIS activator: -20

How did Fc1ccc(Cn2nnnc2C(c2ccc(Cl)cc2)N2CCSCC2)cc1 (stereo not given) do in these assays?
FN deposit inh: -2; Env fusion inh: 52*; GSIS activator: -27; PDI turbidity: -9

What do the screens show for `COc1cccc(S(=O)(=O)Nc2ccc3c(c2)OC[C@@H](C)N(Cc2ccccc2F)C[C@@H](C)[C@H](OC)CN(C)C3=O)c1`?
FN deposit inh: -6; Env fusion inh: -1[16.7 µM]; ERp5 inh: -4; GSIS activator: -31

What do the screens show for `Cc1ccc(C2Oc3ccccc3C3=C2C(c2cccs2)n2ncnc2N3)cc1` (stereo not given)?
FN deposit inh: -11; Env fusion inh: 102*; PDI turbidity: 6

What do the screens show for `O=C(c1ccc(Br)cc1)C(CN1CCOCC1)c1ccccc1` (stereo not given)?
FN deposit inh: 34*; Env fusion inh: -38; ERp5 inh: 3; GSIS activator: 4; PDI turbidity: -2

How did Cc1ccccc1S(=O)(=O)N1C[C@@H]2C(C(=O)C[C@@H]3C(=O)N(C)C(=O)[C@@H]32)[C@@H]1c1ccc(Cl)cc1 (stereo not given in full) do in these assays?
FN deposit inh: -4; Env fusion inh: 61*; ERp5 inh: -4; GSIS activator: -20

What do the screens show for `C[C@H]1CN([C@@H](C)CO)C(=O)Cc2cc(NC(=O)Nc3ccc(F)cc3)ccc2O[C@@H]1CN(C)Cc1ccc(Oc2ccccc2)cc1`?
Env fusion inh: -8[16.7 µM]; ERp5 inh: -2; GSIS activator: -10

How did CCCC(=O)Nc1nnc(Sc2ccc(N(C)C)cc2)s1 do in these assays?
PDI turbidity: -2

How did O=C(COC(=O)c1cccc(Br)c1)NC(=O)NC1CCCC1 do in these assays?
FN deposit inh: -3; Env fusion inh: 1; ERp5 inh: -1; GSIS activator: 2; PDI turbidity: 4

How did C[C@@H]1CCCCO[C@@H](CN(C)C(=O)NC2CCCCC2)[C@H](C)CN([C@@H](C)CO)C(=O)c2cc(NS(C)(=O)=O)ccc2O1 do in these assays?
FN deposit inh: 2; Env fusion inh: -4[16.7 µM]; GSIS activator: 9

How did Cn1c(=NC(=O)c2ccccc2[N+](=O)[O-])sc2cc(S(C)(=O)=O)ccc21 do in these assays?
FN deposit inh: 2; Env fusion inh: -45; GSIS activator: 87*; PDI turbidity: -8

Results for CCCNC(=O)C[C@@H]1CC[C@H]2[C@@H](COC[C@H](O)CN2C(=O)CC)O1 ?
FN deposit inh: -1; ERp5 inh: -1; GSIS activator: 5

Compound activity deposited in PubChem BioAssay by Broad Institute.
